Measurements as given in PMC9623456 (RSC Advances, 2022).
Converted amounts (≈) assume the structure as drawn.

What was measured:
[1] = system: mouse embryo cell lines 3T3-L1; test: MTT assay; assay type: cell-based; details: for IC50: Mus musculus, 3T3-L1, read-out: 3T3-L1 IC50
Procedure, shortened: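 MTT metabolic-activity assay in mouse embryo 3T3-L1 cells exposed to a range of test-compound concentrations. Percent viability was calculated by formula and plotted against concentration in μg ml−1. IC50 was taken from the dose–response curve as the concentration giving 50% growth suppression.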

3T3-L1 cells = test: Scratch wound assay; assay type: cell-based, mouse; details: 3T3-L1, 24 hours
Procedure, shortened: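 Scratch assay: 3T3-L1 cells were grown to confluence, then wounded with a pipette tip and treated with test compounds. Wound width was measured at the time of scratching and again after 24 h.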

mice = test: Acute oral toxicity study; assay type: in vivo
Procedure, shortened: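 OECD 420 fixed-dose procedure in mice. Animals were dosed orally in stepwise groups at fixed doses of 5, 50, 300 and 2000 mg kg−1. Further groups received higher or lower fixed doses depending on the presence or absence of toxicity or death. Read-outs were clinical signs of toxicity and mortality.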

diabetic rats = test: Full thickness excision wound model in STZ-nicotinamide diabetic rats; assay type: in vivo, Wistar male albino rats
[2] = molecular target: HIF-1α prolyl hydroxylase-2 (PHD2); details: PHD2 inhibition; cited from earlier work
[3] = Phase 2 trial; cited from earlier work

Question: For `c1ccc(-c2cc(-c3ccccc3)n(Cn3ccnc3)n2)cc1` [CI, 1-(Imidazol-1-ylmethyl) −3,5-diphenylpyrazole], which IC50 [1] is on record?
Answer: 107 µg/mL (≈ 355 µM)

Question: And the “Activity compared to the positive control hyaluronic acid” value (3T3-L1 cells)?
Answer: comparable activity

Question: And the “Acute oral toxicity outcome” value (mice; oral, 2000 mg kg^−1)?
Answer: died

Question: What about the “Acute oral toxicity outcome” value (mice; oral, 5, 50, and 300 mg kg^−1) of the same compound?
Answer: no adverse effects or fatality

Question: And the “Wound contraction (%)” value (diabetic rats; High dose 150 mg kg^−1, oral, Day 3)?
Answer: 24.5 ± 0.48 %

Question: And the “Wound contraction (%)” value (diabetic rats; High dose 150 mg kg^−1, oral, Day 7)?
Answer: 31.25 ± 0.39 %

Question: What about the “Wound contraction (%)” value (diabetic rats; High dose 150 mg kg^−1, oral, Day 11) of the same compound?
Answer: 64.00 ± 0.44 %

Question: And the “Wound contraction (%)” value (diabetic rats; Low dose 75 mg kg^−1, oral, Day 3)?
Answer: 18.25 ± 0.55 %

Question: And the “Wound contraction (%)” value (diabetic rats; Low dose 75 mg kg^−1, oral, Day 7)?
Answer: 24.50 ± 0.30 %

Question: What about the “Wound contraction (%)” value (diabetic rats; Low dose 75 mg kg^−1, oral, Day 11) of the same compound?
Answer: 41.5 ± 0.43 %

Question: What about the “Wound contraction (%)” value (diabetic rats; Low dose 75 mg kg^−1, oral, Day 15) of the same compound?
Answer: 55.77 ± 0.42 %

Question: And the “Wound healing in rats” value (diabetic rats; oral, diabetic rats)?
Answer: improved wound healing

Question: For `c1ccc(-c2cc(-c3ccccc3)n(CN(c3ccccc3)c3ccccc3)n2)cc1` [CDPA, N-[(3,5-diphenylpyrazol-1-yl)methyl] -N-phenylaniline], which IC50 [1] is on record?
Answer: 132 µg/mL (≈ 328 µM)

Question: For `c1ccc(-c2cc(-c3ccccc3)n(Cn3cccn3)n2)cc1` [CP, 3,5-Diphenyl-1-(pyrazole-1-ylmethyl) pyrazole], which IC50 [1] is on record?
Answer: 111 µg/mL (≈ 371 µM)

Question: What about the “Activity compared to the positive control hyaluronic acid” value (3T3-L1 cells) of the same compound?
Answer: comparable activity

Question: Which IC50 [2] does the source give for `O=C(O)CNC(=O)c1nc(Cl)c2ccccc2c1O` [FG-2216] here?
Answer: 3.9 µM

Question: What about the Fatal outcome [3] of the same compound?
Answer: one patient died of hepatic necrosis

Question: And the “Liver enzyme test results” value [3]?
Answer: aberrant liver enzyme test results

Question: For Hyaluronic acid [reference compound], which “3T3-L1 IC50” value ([1]; MTT assay, 3T3-L1) is on record?
Answer: 112.59 µg/mL
